Sampled rows, rich in hits. Any-hit rate of the full collection: about 3.3%.
FGF22 binding: binders of human FGF22 protein, primary screen, FGF22 synaptogenesis inhibitor project, biophysical, thermal shift, single point; Fibroblast growth factor 22 (Homo sapiens), Q9HCT0; recombinant FGF22 thermal shift, SYPRO orange fluorescence; percent of sucrose octasulfate shift, DMSO zero; activity (Tm shift, normalised), % at 9.99 µM; hit rate 1.5% among 340,000; AID 651658, 2012;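 active means mean Tm shift, scaled 0 neutral to 100 positive control, at about 1.3% or above, every replicate too, limit read from the data; inconclusive means no clear call, values can overlap the other calls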
Statin myotox sup: suppressors of statin myotoxicity in C2C12 myotubes, primary screen, cell-based, single point, plate reader | C2C12 myotubes + simvastatin, ATP luminescence, 48 h; scaled: DMSO 0, geranylgeraniol control 100 | rescue of ATP level, % at 7.49 µM | hit rate 0.78% among 330,000 | AID 602340, 2012;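 active means mean ATP rescue above about 67%, or every replicate alone reaching that limit, limit read from the data, passing the limit was not always enough; inconclusive means no clear call, values can overlap the other calls; inactive means mean under the limit and some replicate under it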;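 further: myotubes were challenged with 10 µM simvastatin during compound exposure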
E-selectin induc: E-selectin induction in HUVECs, primary screen, imaging, HUVEC, immunofluorescence imaging, single point; normalized: neutral wells 0, TNF-alpha wells 100; activation, % at 7.58 µM; hit rate 0.37% among 260,000; P16581;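 active means mean E-selectin-positive cell signal at least 10% of the positive control, reached in at least 60% of replicates, without over 20% cell loss; inconclusive means no rule given, readout overlaps actives, possibly toxicity-flagged; inactive means the rest, including those meeting only one limit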
Target sequence (P16581 whole entry, looked up): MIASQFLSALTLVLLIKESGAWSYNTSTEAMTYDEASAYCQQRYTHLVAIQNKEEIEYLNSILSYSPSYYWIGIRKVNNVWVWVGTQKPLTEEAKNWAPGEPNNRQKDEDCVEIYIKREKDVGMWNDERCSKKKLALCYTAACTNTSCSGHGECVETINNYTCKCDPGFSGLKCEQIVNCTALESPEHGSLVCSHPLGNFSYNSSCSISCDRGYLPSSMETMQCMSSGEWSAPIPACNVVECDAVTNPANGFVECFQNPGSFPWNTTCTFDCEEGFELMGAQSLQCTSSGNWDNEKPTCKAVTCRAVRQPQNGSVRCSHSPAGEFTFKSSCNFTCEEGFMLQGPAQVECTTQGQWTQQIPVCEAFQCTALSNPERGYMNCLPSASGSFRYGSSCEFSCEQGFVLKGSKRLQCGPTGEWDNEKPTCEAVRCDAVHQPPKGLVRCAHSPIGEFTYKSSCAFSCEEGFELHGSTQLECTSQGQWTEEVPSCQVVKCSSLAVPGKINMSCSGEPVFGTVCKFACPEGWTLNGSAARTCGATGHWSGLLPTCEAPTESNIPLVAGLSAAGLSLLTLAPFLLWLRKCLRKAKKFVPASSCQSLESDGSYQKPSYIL
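assay system = HUVEC, human umbilical vein endothelial cells | input = 3,000 HUVEC seeded per well | medium = EGM-2 growth medium on 0.1% gelatin-coated wells | dosing = one compound dose added by pin transfer | signal = immunofluorescence imaging | read-out basis = % PE-positive cells | control set = TNF-alpha, DMSO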
DENV2 CPE rescue: inhibitors of DENV2 cytopathic effect, primary screen, cell-based, plate reader, single concentration; CPE inhibition, % at 9.99 µM; DENV2-infected cells, cytopathic effect rescue; hit rate 1.7% among 350,000; in the data active means CPE inhibition above about 20%, passing the limit was not always enough; inconclusive means no clear call, values can overlap the other calls; tested in BHK-21 cells;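 further: 0% = median of neutral control wells and 100% = median of positive control wells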
Xi reactivation: activators of inactive X chromosome reactivation, primary screen, imaging, XiGFP fibroblasts, GFP high-content imaging, set 2; XiGFP mouse fibroblasts, % GFP-positive cells imaging, 3 d; cells co-treated with 5-aza-dC sensitizer; scaled so ellipticine positive control = 100%; activation, % at 7.58 µM; hit rate 0.055% among 360,000;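 active means mean normalized replicate activation at least 10% and every replicate at or above 10%; inconclusive means only one of the two criteria met; inactive means mean below 10% and not all replicates reach 10%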;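 further: 0% = median of on-plate neutral control wells and 100% = ellipticine 6 µM median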
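assay system = SV40-immortalized XiGFP fibroblast cells, line 68-5-11 | buffer or medium = DMEM plus 5-aza-dC sensitizer | doses = single-point pinned compound dosing | times = 3-day compound exposure, then 15 min fixation at room temperature | benchmarks = positive control ellipticine, 6 µM final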
PglD inh: C. jejuni PglD acetyltransferase inhibitors, primary screen, biochemical, DTNB colorimetric, single point | UDP-N-acetylbacillosamine N-acetyltransferase PglD (Campylobacter jejuni) | inhibition, % at 12.5 µM | hit rate 0.098% among 360,000 | purified PglD enzyme, DTNB colorimetric CoA detection; in the data active means inhibition above about 16%, passing the limit was not always enough; inconclusive means no clear call, values can overlap the other calls
* hit, by the source's call; ? = inconclusive; . = not tested or not shown.

SMILES	FGF22 binding	Statin myotox sup	E-selectin induc	DENV2 CPE rescue	Xi reactivation	PglD inh
C/C(CC(=O)Nc1ccccc1Cl)=N\NC(=O)C(=O)NCCO	0	-14	0	-2	0	2
CCOc1ccc(NC(=O)CCC(=O)N/N=C/c2ccc3c(c2)OCO3)cc1	0	.	.	-3	0	.
Cc1ccc(N2C(N)=NC(N)=NC2(C)C)c(C)c1	.	110*	.	.	.	2
COc1ccc(C(=O)OCC(=O)N2CCN(C(=O)c3ccco3)CC2)cc1OC	0	88*	0	-7	0	1
CCOC(=O)c1cc(S(=O)(=O)N2CCc3ccccc32)cn1C	0	7	.	39*	0	-1
O=C(CSc1ncnc2scc(-c3ccccc3)c12)NC1CCS(=O)(=O)C1 (stereo not given)	0	2	2	-2	0	.
CCN(CC)C(=O)c1sc(NC(=O)C(C)C)c(C#N)c1C	44*	3	.	-5	0	2
Cc1[nH]c(=O)[nH]c(=O)c1Cc1cccc2ccccc12	43*	1	1	.	0	.
CCCC#Cc1cnc2c(c1)C(=O)N([C@@H](C)CO)C[C@@H](C)[C@H](CN(C)Cc1ccccc1)O2	0	-1	0	7	0	-1
COc1cccc(NC(=O)N[C@@H]2C=C[C@H](CC(=O)N3CCCCC3)O[C@H]2CO)c1	0	7	-2	13	0	-3
O=C(C[C@@H]1CC[C@@H]2[C@H](COC[C@@H](O)CN2C(=O)c2ccccc2)O1)Nc1ccccc1	0	-10	0	1	0	-8
COc1ccc(N2CCN(Cc3cc(OC)c(O)c([N+](=O)[O-])c3)CC2)cc1	.	.	.	.	0	9
COc1ccc(NC(=O)Nc2ccc3c(c2)C(=O)N([C@@H](C)CO)C[C@@H](C)[C@@H](CN(C)S(=O)(=O)c2ccc(C)cc2)O3)cc1	-1	-56	16	-4	0	3
CC1CCCCN1S(=O)(=O)c1ccc(C(=O)Nc2sccc2C(N)=O)cc1 (stereo not given)	0	109*	0	.	0	-8
CCC(=O)N(C)C[C@@H]1Oc2cc(C#CC3CCCC3)ccc2S(=O)(=O)N([C@H](C)CO)C[C@@H]1C	0	9	0	-4	-1	-1
CC(=O)[C@@]1(O)Cc2c(O)c3c(c(O)c2[C@H](O[C@H]2C[C@H](N)[C@H](O)[C@H](C)O2)C1)C(=O)c1ccccc1C3=O	0	-257	3	-13	109*	0
Cc1ccc(Cn2ncc3c(N4CCN(Cc5ccc(Cl)cc5)CC4)ncnc32)cc1	.	8	.	.	.	0
Cc1cccc(NC(=O)c2cccc(NS(=O)(=O)c3ccc(Cl)cc3)c2)c1	.	105*	.	.	.	5
NS(=O)(=O)Oc1ccccc1	0	-1	0	52*	0	4
Cc1ccc(/C=N/NC(=O)c2ccc(-n3cnnn3)cc2)cc1	0	-5	0	32*	0	-4
O=C(NN1CCOCC1)c1ccc(Cl)cc1[N+](=O)[O-]	0	.	45*	-4	0	2
COc1cc2c3nnc(-c4ccc(F)cc4)c-3cn(Cc3cccc(C)c3)c2cc1OC	0	0	0	5	82*	-1
CN1C(=O)c2cc(NC(=O)C3CC3)ccc2OC[C@H]2O[C@@H](CC(=O)Nc3cccc(Cl)c3)CC[C@@H]21	0	.	0	-8	0	.
CSCc1c(C(=O)NC2CCCc3ccccc32)oc2ccccc12 (stereo not given)	.	102*	.	.	.	-2
CC1CCC(NC(=O)Nc2cccs2)CC1 (stereo not given)	.	.	.	.	.	3
SMILES	FGF22 binding	Statin myotox sup	E-selectin induc	DENV2 CPE rescue	Xi reactivation	PglD inh
C[C@@H]1CN([C@@H](C)CO)C(=O)c2cc(NC(=O)NC3CCCCC3)ccc2O[C@@H](C)CCCCO[C@@H]1CN(C)C(=O)Nc1ccc2c(c1)OCO2	0	.	0	-11	0	2
Cc1cc(C(=O)CSc2ncnc3ccccc23)c(C)n1C1CC1	0	-9	.	28*	0	2
Cc1cc(C)nc(SC(C(=O)O)c2ccccc2)n1 (stereo not given)	0	.	1	-7	0	.
CCCNC(=O)C[C@H]1CC[C@H]2[C@@H](COC[C@@H](O)CN2C(=O)Nc2ccccc2OC)O1	0	5	0	44*	0	-3
O=C(C[C@@H]1CC[C@@H]2[C@H](COC[C@H](O)CN2C(=O)c2ccccc2)O1)Nc1ccccc1	0	-11	0	-7	0	-1
CCN1CCN(C(=O)CSc2nc(N)cc(N)n2)CC1	44*	.	-2	6	0	.
CO[C@H]1CN(C)C(=O)c2cc(NC(=O)C3CC3)ccc2OC[C@H](C)N(C(=O)NC(C)C)C[C@@H]1C	0	-4	1	-5	0	1
COc1ccccc1C(=O)N1C[C@H]2[C@@H](c3ccccc31)[C@H](CO)N2Cc1ccc(F)cc1	0	34	0	-8	0	3
CN(Cc1ccc(Cl)c(Cl)c1)C(=O)C1CC(=O)N(c2ccc3c(c2)OCCO3)C1 (stereo not given)	0	16	0	30*	0	9
COc1ccc(S(=O)(=O)Nc2ccc3c(c2)OC[C@@H](C)N(C)C[C@@H](C)[C@H](OC)CN(C)C3=O)cc1	0	-17	0	2	0	5
CC1=C(C(=O)Nc2ccccc2C)C(c2ccc(C)o2)N2C(=O)CSC2=N1 (stereo not given)	0	78*	.	.	.	-3
C[C@@H]1CN([C@@H](C)CO)C(=O)c2cc(NS(=O)(=O)c3cn(C)cn3)ccc2O[C@H]1CN(C)C(=O)Nc1ccc(F)cc1	.	46	87*	.	0	.
CC(C)NC(=O)N(C)C[C@@H]1Oc2ncc(C#CC3CCCCC3)cc2C(=O)N([C@H](C)CO)C[C@H]1C	.	26	0	.	1	.
CNC(=O)/C(C#N)=C/c1ccc(-c2ccc(Cl)cc2)o1	1.5*	-1	3	7	0	.
CCCN(C)C[C@H]1Oc2ncc(C#CC3(O)CCCC3)cc2C(=O)N([C@@H](C)CO)C[C@H]1C	-1	-1	0	9	0	-1

High-throughput results (PubChem)
